Where “and” joins values, the source holds several entries; their conditions need not be identical. Equal values may be shown once.
How the values were obtained:
Canis familiaris [1] = species: Canis familiaris; assay: In vitro electrophysiological evaluation in canine cardiac Purkinje fibres reported as percent change Vmax at 10 uM at concentration range of 1-30 uM; Minimal (<10% decrease or increase in Vmax).; type: functional; conditions: Canis lupus familiaris, Purkinje fiber
Canis familiaris [2] = species: Canis familiaris; assay: (§1) In vitro electrophysiological evaluation in canine cardiac occurred is 100.; type: functional; conditions: Canis lupus familiaris; Heart
Canis familiaris [3] = species: Canis familiaris; assay: In vitro electrophysiological evaluation in canine cardiac Purkinje fibres reported as % change for action potential duration at a concentration of 10 uM; type: functional, Canis lupus familiaris, Purkinje fiber
Method in brief: (§2)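 Canine cardiac Purkinje fibres, intracellular microelectrode recording, paced at a basic cycle length of 1 s. APD95 and Vmax read simultaneously. Compound: 10 mM stock in deionized water, diluted into Tyrode's solution, tested over the stated concentration range. Each fibre used once as its own control. Result is % change from control, given at 10 µM or as the maximum with its concentration. M = <10% decrease or an increase in Vmax.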

Canis familiaris [4] = species: Canis familiaris; assay: (§3) In vitro electrophysiological activity in canine cardiac occurred is 100.; type: functional, Canis lupus familiaris, Heart
Canis familiaris [5] = species: Canis familiaris; assay: In vitro electrophysiological evaluation in canine cardiac Purkinje fibres reported as percent change Vmax at 10 uM at concentration range of 0.1-100 uM; Minimal (<10% decrease or increase in Vmax).; type: functional, organism-based; conditions: Canis lupus familiaris, Purkinje fiber; method in brief: as §2
Canis familiaris [6] = species: Canis familiaris; assay: In vitro electrophysiological evaluation in canine cardiac ventricular muscle reported as % change for the functional refractory period (FRP) at 10 uM at concentration range of 0.1-100 uM; design: species or system Canis lupus familiaris, Muscle tissue
Method in brief: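 Canine right ventricle and papillary muscle strips in oxygenated Tyrode's solution, fitted with stimulating and recording electrodes. The extra-stimulus conduction-interval method was adapted for in vitro use. FRP and CT were read from a conduction-interval curve before and after various compound concentrations, and expressed as percent change from control. Compounds were taken from 10 mM deionized-water stock into Tyrode's. Each strip was used once as its own control.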

Canis familiaris [7] = species: Canis familiaris; assay: In vitro electrophysiological evaluation in canine cardiac Purkinje fibres reported as percent change Vmax at 10 uM at concentration range of 5-100 uM; Minimal (<10% decrease or increase in Vmax).; type: functional; conditions: Canis lupus familiaris, Purkinje fiber
Canis familiaris [8] = species: Canis familiaris; assay: In vitro electrophysiological evaluation in canine cardiac Purkinje fibres reported as % change for action potential duration at 10 uM at 1-30 uM concentration range; type: functional, Canis lupus familiaris, Purkinje fiber
Method in brief: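 Canine cardiac Purkinje fibers, intracellular recording, paced at a basic cycle length of 1 s. APD95 and Vmax are recorded together across cumulative concentrations. Compound is a 10 mM aqueous stock diluted into Tyrode's solution. Each fiber is used once as its own control. Readouts are percent change from control at 10 μM, and the maximum change with the concentration where it occurred.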

Canis familiaris [9] = species: Canis familiaris; assay: as §3; type: functional, Canis lupus familiaris, Heart; remark: listed apart in the source
Canis familiaris [10] = species: Canis familiaris; assay: as §1; type: functional; conditions: Canis lupus familiaris; Heart; remark: listed apart in the source
Canis familiaris [11] = species: Canis familiaris; assay: as §3; type: functional, Canis lupus familiaris, Heart; remark: listed apart in the source
Canis familiaris [12] = species: Canis familiaris; assay: In vitro electrophysiological evaluation in canine cardiac ventricular muscle reported as maximum % change for conduction time(CT) at 0.1-100 uM concentration range; Minimal (<10% decrease or increase in […]).; type: functional, Canis lupus familiaris, Muscle tissue
Method in brief: (§4)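 Canine right ventricular/papillary muscle strips in oxygenated Tyrode's, extracellular extra-stimulus conduction-interval method. FRP and CT are read from conduction-interval curves before and during rising concentrations. Compound is a 10 mM aqueous stock diluted into Tyrode's. Each strip is used once as its own control. Readouts are percent change from control at 10 μM, plus the maximum change with its concentration.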

Canis familiaris [13] = assay: Effective dose administered intravenously to elicit Antiarrhythmic efficacy in anesthetized dogs was reported; Number of animals effective at that dose is 1.; type: functional, Canis lupus familiaris, Heart
Method in brief: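 Dogs are anesthetized and the chest reopened. Stimulating and recording electrodes go on the myocardium. Reproducible PES-induced sustained VT or VF is confirmed first; SVT is ended by burst pacing and VF by DC countershock. Compound is given iv in 0.9% saline and inducibility retested. A dose counts as effective when SVT/VF cannot be reinduced in two of three animals.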

Canis familiaris [14] = species: Canis familiaris; assay: In vitro electrophysiological evaluation in canine cardiac ventricular muscle reported as % change for conduction time(CT) at 10 uM at 0.1-100 uM concentration range; Minimal (<10% decrease or increase in […]).; type: functional, Canis lupus familiaris, Muscle tissue; method in brief: as §4
Canis familiaris [15] = species: Canis familiaris; assay: In vitro electrophysiological evaluation in canine cardiac ventricular muscle reported as maximum % change for functional refractory period (FRP) at 0.1-100 uM concentration range; concentration at which it occurred is 100.; design: species or system Canis lupus familiaris, Muscle tissue
Canis familiaris [16] = species: Canis familiaris; assay: as §3; type: functional, Canis lupus familiaris, Heart; remark: listed apart in the source
Canis familiaris [17] = species: Canis familiaris; assay: as §1; type: functional; conditions: Canis lupus familiaris; Heart; remark: listed apart in the source
Canis familiaris [18] = species: Canis familiaris; assay: In vitro electrophysiological evaluation in canine cardiac Purkinje fibres reported as maximum percent change Vmax concentration range of 0.1-100 uM; Minimal (<10% decrease or increase in Vmax).; type: functional; conditions: Canis lupus familiaris; Purkinje fiber; method in brief: as §2

## CCN(CC)CC(=O)Nc1c(C)cccc1C [LIDOCAINE]
Canis familiaris [1]
  Vmax: < 10%
Canis familiaris [2]
  Vmax: -11%
Canis familiaris [3]
  APD95: -23%
Canis familiaris [4]
  APD95: -43%
Canis familiaris [5]
  Vmax: < 10%
Canis familiaris [6]
  FRP: 6% and 4% and 2%
Canis familiaris [7]
  Vmax: < 10%
Canis familiaris [8]
  APD95: -30%
Canis familiaris [9]
  APD95: -43%
Canis familiaris [10]
  Vmax: -10%
Canis familiaris [11]
  APD95: -48%
Canis familiaris [12]
  CT: <10%
Canis familiaris [13]
  Effective dose: 3 mg/kg
Canis familiaris [14]
  CT: <10%
Canis familiaris [15]
  FRP: 23% and 8% and 18%
Canis familiaris [16]
  APD95: -33%
Canis familiaris [17]
  Vmax: -42%
Canis familiaris [18]
  Vmax: < 10%

— ChEMBL document CHEMBL1123566, “Synthesis and cardiac electrophysiological activity of 2- and 3-[(substituted phenyl)alkyl]quinuclidines. Structure-activity relationships” (1987)
